Each structure is given as a SMILES string. The source made the active and inactive calls.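 The calls were made as follows, unless noted: active = fluorescence slope after compound addition differing from the mean of all tested samples at 99.7% confidence, mostly higher but some lower; inactive = the rest.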

In general, inhibition refers to the drop in the measured response relative to a control, in per cent.

The nature of assay [1]: inhibitors of TNFa-induced NFkB p65 translocation, primary screen, imaging, HUVEC, MLSMR starter and 10KST1 sets (AID 438;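 active = inhibition above 20% together with a positive visual image hit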;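 also: compound added about 3h40 before a 20 min TNFalpha stimulation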;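 as to inhibition: signal is the nuclear over cytoplasmic p65 intensity ratio per well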). The following applies: HUVEC TNFa-induced p65 nuclear translocation; cell count: measured here: nuclei count (cytotoxicity indicator), at 2.08 µM; inhibition: at 2 µM, stronger effect = higher value, 0% TNFa-plus-vehicle, 100% no-TNFa wells.
Assay [2] is described as follows: inhibitors of mutant huntingtin aggregation, primary screen, imaging, exon1htt(103Q)mCFP cells, high-content imaging (AID 483;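 active = visual image review flags a hit and inhibition of aggregation exceeds 20%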;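 also: compound exposure lasted 3 days before fixation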;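 as to nuclei count: percent of the per-plate median nuclei count of sample wells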). To be noted: exon1htt(103Q)mCFP cell line, aggregate imaging, at 2 µM; inhibition of aggregation: stronger effect = higher value; nuclei count: measured here: cell count, toxicity.
A short description of assay [3]: inhibitors of E-selectin induction by TNFa, primary screen, imaging, HUVEC, immunofluorescence, MLSMR starter and 10KST1 sets (AID 487;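 active = visually confirmed hit in the image check and inhibition above 20%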;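 as to inhibition: signal is fraction of cell area covered by stained E-selectin grains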;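 as to nuclei count: 100% = median nuclei count of all wells on the same plate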). To be noted: HUVEC TNFalpha-induced E-selectin immunofluorescence imaging, at 2 µM; inhibition: stronger effect = higher value; nuclei count: measured here: cell number, toxicity.
Assay [4] deals with Voltage-gated potassium channel subunit beta-2 (Rattus norvegicus) (UniProt P62483). The assay is described as follows: KvBeta enzyme negative modulators, primary screen, biochemical, NADPH fluorescence (AID 622;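 active = fluorescence slope higher than the sample average by over 3 SD, cut at about -0.22 in these data, passing the limit was not always enough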;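 also: slope of raw intensity against log time taken from 70 to 1610 s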). The following applies: recombinant KvBeta, 4-cyanobenzaldehyde reduction, at 10 µM, stronger effect = higher value.
For assay [5] the target is unchanged. The assay is described as follows: KvBeta positive modulators, primary screen, biochemical, NADPH fluorescence (AID 623;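 active = NADPH fluorescence slope more negative than the mean of all samples by about 3 SD, 99.7% confidence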;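 also: fluorescence intensity change per second fitted from 20 to 320 s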). The following applies: Recombinant KvBeta, NADPH fluorescence decrease slope, 10 min; at 10 µM; stronger effect = lower value.
Assay [6] addresses Muscarinic acetylcholine receptor M4 (Homo sapiens) (UniProt P08173). The assay is described as follows: compounds altering M4/GIRK thallium flux, either direction, primary screen, M4 allosteric agonist project, cell-based, HEK293 M4/GIRK, BTC-AM (AID 625).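 Also: thallium influx through GIRK channels coupled to M4 in HEK293 cells with BTC-AM dye.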 The following applies: at 10 µM, actives lie on both sides. In outline:
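Material – HEK293 cells with M4 receptor and GIRK channels · Buffer or medium – pH 7.3 thallium assay buffer · Doses – one dose, 10 µM final · Timing – cells overnight at 37 °C, BTC-AM loading 1 h, reads 2 min total · Measured by – kinetic fluorescence with BTC-AM dye · Controls – carbachol and DMSO controls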

The nature of assay [7]: inhibitors of Sendai virus-induced IRF3 signaling, primary screen, TLR/RLR signaling modifier project, cell-based, Sendai virus stimulus, luciferase, 10K MLSCN set (AID 602276;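 active = inhibition at or above 50% at 10 µM; inactive = inhibition below 50%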;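 also: firefly luciferase from ISG56 promoter only with Renilla not read in this screen; 0% = Sendai virus plus DMSO and 100% = medium plus DMSO without virus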). To be noted: HEK293 RL24 IRF3 luciferase reporter, at 10 µM, stronger effect = higher value. In general terms: In a reporter assay the amount or activity of a reporter protein is the signal.
Assay [8] is described as follows: inhibitors of poly I:C-induced TLR3 signaling, primary screen, cell-based, poly I:C stimulus, luciferase, 10K MLSCN set (AID 602277;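 active = inhibition of the reporter signal at or above 50%; inactive = inhibition below 50%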). To be noted: HEK293-TLR3 RL24 IRF3 luciferase reporter, at 10 µM, stronger effect = higher value.

Sequence of Voltage-gated potassium channel subunit beta-2 (Rattus norvegicus) (P62483 whole entry, looked up): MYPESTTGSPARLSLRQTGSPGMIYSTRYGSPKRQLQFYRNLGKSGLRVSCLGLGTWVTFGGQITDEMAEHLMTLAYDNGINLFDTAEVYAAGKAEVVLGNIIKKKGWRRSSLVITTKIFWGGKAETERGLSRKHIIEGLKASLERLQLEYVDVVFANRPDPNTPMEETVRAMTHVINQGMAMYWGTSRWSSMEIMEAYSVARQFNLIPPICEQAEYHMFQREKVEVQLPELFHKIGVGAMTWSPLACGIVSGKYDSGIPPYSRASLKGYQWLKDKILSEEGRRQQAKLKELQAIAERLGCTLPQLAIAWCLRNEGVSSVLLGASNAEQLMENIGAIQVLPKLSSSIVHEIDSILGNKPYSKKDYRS
Sequence of Muscarinic acetylcholine receptor M4 (Homo sapiens) (P08173 whole entry, looked up): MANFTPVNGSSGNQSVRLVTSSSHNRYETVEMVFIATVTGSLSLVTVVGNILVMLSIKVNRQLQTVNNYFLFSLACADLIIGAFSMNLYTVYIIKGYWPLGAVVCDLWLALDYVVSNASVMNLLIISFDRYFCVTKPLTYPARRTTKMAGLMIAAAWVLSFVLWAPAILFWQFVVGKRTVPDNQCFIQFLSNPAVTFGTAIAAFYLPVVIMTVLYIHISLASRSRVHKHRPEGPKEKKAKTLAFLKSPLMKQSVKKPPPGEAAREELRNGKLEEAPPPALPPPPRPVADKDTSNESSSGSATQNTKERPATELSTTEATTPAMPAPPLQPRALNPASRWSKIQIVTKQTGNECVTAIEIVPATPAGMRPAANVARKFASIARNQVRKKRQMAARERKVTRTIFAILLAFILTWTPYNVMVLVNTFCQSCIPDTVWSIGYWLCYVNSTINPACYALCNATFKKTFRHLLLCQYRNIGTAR

With `CC1(C)C2CCC1(CS(=O)(=O)NCc1ccc(C(=O)O)cc1)C(=O)C2` (centres undefined), the cell count in assay [1] was determined as 517. For the same molecule, the inhibition in assay [1] was -16.3% (inactive); in assay [3] it was 46.1% (inactive); in assay [7], 36.1% (inactive); in assay [8] it was 30.6% (inactive). In addition, the inhibition of aggregation in assay [2] was 1.1% (inactive). For the same molecule, the nuclei count in assay [2] worked out at 90.1%; in assay [3] it was 100%. For the same molecule, the figures for the fluorescence slope in assay [4] and in assay [6] were -0.606 (inactive) and 0.00724 (inactive), respectively. Besides, the NADPH fluorescence slope in assay [5] is 2.9e-05 (inactive).
Consider `CCOC(=O)c1sc(NC(=O)CSc2nc3c(cc2C#N)CCC3)c(C#N)c1C`, for which, in assay [1], the cell count amounted to 775. For the same molecule, the inhibition was -6.4% (inactive) in assay [1], -140% (inactive) in assay [3], 18.5% (inactive) in assay [7] and 18.8% (inactive) in assay [8]. In addition, in assay [2], the inhibition of aggregation is -2.5% (inactive). In addition, the results for the nuclei count in assay [2] and in assay [3] were 94.5% and 140%, respectively. Moreover, the fluorescence slope in assay [4] was -0.457 (inactive); in assay [6], 0.00501 (inactive). In addition, the NADPH fluorescence slope in assay [5] was 2.2e-05 (inactive).
On to `[O-][n+]1onc2c1CCc1nnc(-c3ccccc3)cc1-2`, for which, in assay [1], the cell count worked out at 320. Further, the inhibition in assay [1] was -0.8% (inactive); in assay [3] it was -7.3% (inactive); in assay [7] it was -0.775% (inactive); in assay [8], -6.53% (inactive). Moreover, the inhibition of aggregation in assay [2] is 7.5% (inactive). In addition, the nuclei count in assay [2] is 102%; in assay [3], 123%. The fluorescence slope in assay [4] was -0.598 (inactive); in assay [6] it was 0.00387 (inactive). Moreover, in assay [5], the NADPH fluorescence slope was 2.3e-05 (inactive).
`Cc1nc(=S)n(-c2ccccc2)[nH]1`: in assay [1], the cell count came out at 638. The inhibition was -5% (inactive) in assay [1], -31.2% (inactive) in assay [3], 11.3% (inactive) in assay [7] and 10.6% (inactive) in assay [8]. The inhibition of aggregation in assay [2] is 16.1% (inactive). The nuclei count in assay [2] is 113%; in assay [3], 120%. The results for the fluorescence slope in assay [4] and in assay [6] were -0.538 (inactive) and 0.00665 (inactive), respectively. For the same molecule, the NADPH fluorescence slope in assay [5] was -1.9e-05 (inactive).
On to `Cc1ccc(S(=O)(=O)N2CCCC2)cc1S(=O)(=O)N1CCCC1`, for which the cell count in assay [1] turned out to be 698. The inhibition in assay [1] was -9% (inactive); in assay [3], 10.3% (inactive); in assay [7], 13.4% (inactive); in assay [8] it was 12.9% (inactive). The inhibition of aggregation in assay [2] was -7.5% (inactive). Also, the nuclei count in assay [2] stood at 111%; in assay [3], 116%. The fluorescence slope is -0.609 (inactive) in assay [4] and 0.00607 (inactive) in assay [6]. The NADPH fluorescence slope in assay [5] was -1.2e-05 (inactive).
On to `O=C(O)c1ccc(-n2nnnc2Oc2ccccc2C(=O)N2CCOCC2)cc1`, for which, in assay [1], the cell count is 478. Further, the inhibition in assay [1] was -20.3% (inactive); in assay [3] it was 2.2% (inactive); in assay [7], 21% (inactive); in assay [8], 12.5% (inactive). Moreover, in assay [2], the inhibition of aggregation was -2.2% (inactive). Further, the nuclei count in assay [2] is 53.4%; in assay [3], 89.9%. Further, the figures for the fluorescence slope in assay [4] and in assay [6] were -0.482 (inactive) and 0.0048 (inactive), respectively. Also, the NADPH fluorescence slope in assay [5] was -1.8e-05 (inactive).
As to `CCn1c(=O)cc(SCC(=O)NCC2CCCO2)c2ccccc21` (centres undefined), the cell count in assay [1] came to 404. The inhibition is -4.9% (inactive) in assay [1], 32.5% (inactive) in assay [3], 18.5% (inactive) in assay [7] and 34.6% (inactive) in assay [8]. Besides, the inhibition of aggregation in assay [2] was 0% (inactive). For the same molecule, the nuclei count in assay [2] was found to be 97.1%; in assay [3], 103%. For the same molecule, the fluorescence slope in assay [4] is -0.568 (inactive); in assay [6], 0.00498 (inactive). Besides, in assay [5], the NADPH fluorescence slope was -1.6e-05 (inactive).
For the molecule `COc1ccc(Cn2nnnc2C(c2ccncc2)N2CCOCC2)cc1` (centres undefined), the cell count in assay [1] amounted to 543. Also, the inhibition in assay [1] was 0.5% (inactive); in assay [3], -90.6% (inactive); in assay [7], 7.51% (inactive); in assay [8], 9.52% (inactive). In addition, in assay [2], the inhibition of aggregation is -5.2% (inactive). For the same molecule, the nuclei count in assay [2] amounted to 90.8%; in assay [3], 119%. In addition, the fluorescence slope was -0.608 (inactive) in assay [4] and 0.00759 (inactive) in assay [6]. Besides, the NADPH fluorescence slope in assay [5] is -1.7e-05 (inactive).
Consider `COc1cc2c(cc1OC)CN(C(=O)COc1ccc(C#N)cc1)CC2`, for which the cell count in assay [1] came out at 283. In addition, the inhibition in assay [1] is -7.5% (inactive); in assay [3], 4.1% (inactive); in assay [7], 6.14% (inactive); in assay [8], 4.87% (inactive). Further, the inhibition of aggregation in assay [2] was 4.5% (inactive). The nuclei count in assay [2] came out at 91.8%; in assay [3], 90.3%. Besides, the fluorescence slope was -0.574 (inactive) in assay [4] and 0.00682 (inactive) in assay [6]. In addition, in assay [5], the NADPH fluorescence slope is -4.9e-05 (inactive).
With `COc1ccc(C2=NOC(C(=O)NCCCN3CCOCC3)C2)cc1` (centres undefined), in assay [1], the cell count was 315. The inhibition is 3.5% (inactive) in assay [1], 11.5% (inactive) in assay [3], 11.7% (inactive) in assay [7] and 23.1% (inactive) in assay [8]. The inhibition of aggregation in assay [2] was 11.3% (inactive). Moreover, the nuclei count in assay [2] is 86%; in assay [3], 84.7%. Further, the fluorescence slope in assay [4] was -0.554 (inactive); in assay [6], 0.00417 (inactive). Besides, in assay [5], the NADPH fluorescence slope was -0.000122 (inactive).
Turning to `COC(=O)c1[nH]c2ccccc2c1NC(=O)CN1CCC(C(N)=O)(N2CCCCC2)CC1`, the cell count in assay [1] is 259. Also, the inhibition is 3.8% (inactive) in assay [1], -114% (inactive) in assay [3], 20.8% (inactive) in assay [7] and 30.6% (inactive) in assay [8]. The inhibition of aggregation in assay [2] was 6.6% (inactive). Also, the nuclei count in assay [2] was 72.7%; in assay [3], 168%. For the same molecule, the fluorescence slope is -0.598 (inactive) in assay [4] and 0.00286 (inactive) in assay [6]. Further, in assay [5], the NADPH fluorescence slope is -1.9e-05 (inactive).
In the case of `CCn1cc(C(=O)N2CCCC2)c(=O)c2cc(S(=O)(=O)N3CCOCC3)ccc21`, the cell count in assay [1] is 542. Further, the inhibition in assay [1] is -1% (inactive); in assay [3], 14.8% (inactive); in assay [7], 1.49% (inactive); in assay [8], 12.8% (inactive). Further, in assay [2], the inhibition of aggregation is -13.1% (inactive). Besides, the results for the nuclei count in assay [2] and in assay [3] were 100% and 113%, respectively. Also, the fluorescence slope in assay [4] was -0.427 (inactive); in assay [6] it was 0.00706 (inactive). Besides, in assay [5], the NADPH fluorescence slope is -7.4e-05 (inactive).
`COc1ccc(C(=O)Nn2c(SCC(=O)NCC3CCCO3)nc3ccccc3c2=O)cc1` (centres undefined): in assay [1], the cell count worked out at 512. Also, the inhibition in assay [1] is -3.6% (inactive); in assay [3], -60.6% (inactive); in assay [7] it was 15.1% (inactive); in assay [8] it was 49.1% (inactive). Besides, in assay [2], the inhibition of aggregation was 13.2% (inactive). The nuclei count amounted to 103% in assay [2] and 106% in assay [3]. Besides, the fluorescence slope in assay [4] was -0.511 (inactive); in assay [6], 0.00522 (inactive). Moreover, in assay [5], the NADPH fluorescence slope is -6.1e-05 (inactive).
Regarding `CCCCn1c(SCc2cccnc2)nc2c1c(=O)n(C)c(=O)n2C`, the cell count in assay [1] was determined as 502. Further, the inhibition in assay [1] is -7.2% (inactive); in assay [3] it was -15.9% (inactive); in assay [7], -4.82% (inactive); in assay [8], 0.323% (inactive). The inhibition of aggregation in assay [2] was 27.2% (inactive). Moreover, the nuclei count in assay [2] worked out at 90.8%; in assay [3], 198%. The results for the fluorescence slope in assay [4] and in assay [6] were -0.511 (inactive) and 0.00468 (inactive), respectively. Also, the NADPH fluorescence slope in assay [5] was -3.3e-05 (inactive).

These data come from PubChem BioAssay.
